Measurements published in ChEMBL document CHEMBL4251542, “Discovery of cyclopropyl chromane-derived pyridopyrazine-1,6-dione γ-secretase modulators with robust central efficacy” (Medchemcomm, 2017).
pIC50: −log10 of the molar value.

Experiments:
[1] = Total Cmax in Sprague-Dawley rat at 30 mg/kg administered via oral gavage measured at 1 to 24 hrs post dose; assay type: ADME, organism-based; set-up: dose 30 mg/kg, route oral; conditions: in vivo
How it was run: (§1)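 Single escalating oral gavage doses given to Sprague-Dawley rats, 3/sex/dose. Suspension in 0.5% methylcellulose with 0.1% Polysorbate 80, dosed at 10 mL/kg. […] Clinical signs also monitored.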

[2] = Apparent intrinsic clearance in human liver microsomes; assay type: ADME, microsome; conditions: read-out: CLH
[3] = Cardiotoxicity in Wistar rat langendorff isolated heart model assessed as decrease in contractility perfused for 5 mins measured for 1 min; assay type: toxicity, tissue-based
Rattus norvegicus [4] = assay: Toxicity in Sprague-Dawley rat assessed as lethality at 30 mg/kg administered via oral gavage; assay type: organism-based; conditions: in vivo
How it was run: (§2)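 Single escalating oral gavage doses given to Sprague-Dawley rats, 3 per sex per dose. Suspension in 0.5% methylcellulose with 0.1% Polysorbate 80, dosed at 10 mL/kg. Clinical signs watched continuously for the first several hours and/or intermittently through the dosing day. Plasma drug levels sampled at 1, 4, 8 and 24 h post-dose. Lethality scored per group of 6.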

[5] = Ratio of IC50 for decrease in contractility of Wistar rat langendorff isolated heart model to fCmax in Sprague-Dawley rat at 30 mg/kg administered via oral gavage; assay type: organism-based; conditions: in vivo
Gamma-secretase = assay: Modulation of gamma-secretase (unknown origin) expressed in CHO cells co-expressing human wild type APP assessed as reduction in amyloid beta 42 levels after 24 hrs by ELISA; assay type: cell-based
Rattus norvegicus [6] = assay: Unbound Cmax in Sprague-Dawley rat at 30 mg/kg administered via oral gavage measured at 1 to 24 hrs post dose; assay type: ADME, organism-based; conditions: in vivo; how it was run: as §1
[7] = Cardiotoxicity in Wistar rat langendorff isolated heart model assessed as decrease in perfusion pressure perfused for 5 mins measured for 1 min; assay type: toxicity, tissue-based
MDR1 (P-gp), human = assay: in vitro; conditions: dog, MDCK-MDR1;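 also: transwell permeability assay, efflux ratio of apparent permeability, compound tested at 2 µM over 5 h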
[8] = Cardiotoxicity in Wistar rat langendorff isolated heart model assessed as decrease in left ventricle pressure perfused for 5 mins measured for 1 min; assay type: toxicity, tissue-based
[9] = Fraction unbound in rat brain; assay type: ADME, tissue-based
[10] = Unbound brain concentration in Sprague-Dawley rat at 10 mg/kg, po; assay type: ADME, organism-based; conditions: in vivo
Rattus norvegicus [11] = assay: Reduction of amyloid beta 42 levels in Sprague-Dawley rat at unbound brain concentration administered 10 mg/kg, po by DELFIA analysis relative to control; assay type: functional
Rattus norvegicus [12] = assay: Toxicity in Sprague-Dawley rat assessed as lethality at 300 mg/kg administered via oral gavage; assay type: organism-based; conditions: in vivo
[13] = Clearance in rat at 1 mg/kg, iv; assay type: ADME, organism-based; conditions: in vivo
[14] = Total Cmax in Sprague-Dawley rat at 300 mg/kg administered via oral gavage measured at 1 to 24 hrs post dose; assay type: ADME, organism-based; set-up: dose 300 mg/kg, route oral; conditions: in vivo
[15] = Unbound brain concentration in Sprague-Dawley rat at 40 mg/kg, po; assay type: ADME, organism-based; conditions: in vivo
Rattus norvegicus [16] = assay: Reduction of amyloid beta 42 levels in Sprague-Dawley rat at 10 mg/kg, po measured at 4 hrs by DELFIA analysis relative to control; assay type: functional; set-up: scale not given: the % may be the effect or the level left
How it was run: (§3)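 Male Sprague-Dawley rats (254-326 g) dosed orally with vehicle or 10 or 40 mg/kg. Brains taken at 1, 4, 8, 11, 16 and 20 h post-dose, 4 rats per group. Homogenized in 0.4% DEA/50 mM NaCl, held overnight at 4 °C, spun at 135,000xg for 1 h. Supernatant cleaned by solid-phase extraction and concentrated; Aβ42 read by DELFIA as % change vs vehicle.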

[17] = Fraction unbound in rat plasma; assay type: ADME, cell-free
[18] = Ratio of drug level in brain to plasma in rat at 5 mg/kg, sc measured at 1 to 7 hrs; assay type: ADME, organism-based; conditions: brain and plasma, read-out: BPR
Rattus norvegicus [19] = assay: Reduction of amyloid beta 42 levels in Sprague-Dawley rat at 40 mg/kg, po measured at 4 hrs by DELFIA analysis relative to control; assay type: functional; set-up: scale not given: the % may be the effect or the level left; how it was run: as §3
[20] = Half life in rat at 1 mg/kg, iv; assay type: ADME, organism-based; conditions: in vivo
[21] = Oral bioavailability in rat at 5 mg/kg; assay type: ADME, organism-based; conditions: in vivo
Rattus norvegicus [22] = assay: Unbound Cmax in Sprague-Dawley rat at 300 mg/kg administered via oral gavage measured at 1 to 24 hrs post dose; assay type: ADME, organism-based; conditions: in vivo
[23] = Total Cmax in Sprague-Dawley rat at 100 mg/kg administered via oral gavage measured at 1 to 24 hrs post dose; assay type: ADME, organism-based; set-up: dose 100 mg/kg, route oral; conditions: in vivo; how it was run: as §1
Rattus norvegicus [24] = assay: Unbound Cmax in Sprague-Dawley rat at 100 mg/kg administered via oral gavage measured at 1 to 24 hrs post dose; assay type: ADME, organism-based; conditions: in vivo; how it was run: as §1
[25] = Ratio of IC50 for decrease in contractility of Wistar rat langendorff isolated heart model to fCmax in Sprague-Dawley rat at 100 mg/kg administered via oral gavage; assay type: organism-based; conditions: in vivo
Rattus norvegicus [26] = assay: Toxicity in Sprague-Dawley rat assessed as lethality at 100 mg/kg administered via oral gavage; assay type: organism-based; conditions: in vivo; how it was run: as §2

SMILES	microsomal CLint [2]	pIC50 (Gamma-secretase)	efflux ratio at 5 h, 2 µM (MDR1 (P-gp), human)	also measured
Cc1cn(-c2ccc3n(c2=O)CCN([C@@H](C)C2=CC(C)(C)Oc4ccc(C(F)(F)F)cc42)C3=O)cn1	14.3 µL/min/mg	8.31	1.9	Cmax [1]: 5.84 µM; IC50 at 5 min [3]: 1360 nM; Activity (Rattus norvegicus [4]): Toxic; Ratio [5]: 6.6; fCmax (Rattus norvegicus [6]): 205 nM; EC50 at 5 min [7]: 576 nM; IC50 at 5 min [8]: 1030 nM
Cc1cn(-c2ccc3n(c2=O)CCN(C[C@@]24C[C@@H]2COc2cc(C(F)(F)F)ccc24)C3=O)cn1	14.6 µL/min/mg	7.28	1.7	
Cc1cn(-c2ccc3n(c2=O)CCN(C[C@@]24C[C@@H]2C(C)(C)Oc2ccc(C(F)(F)F)cc24)C3=O)cn1	34.5 µL/min/mg			IC50 at 5 min [3]: > 30000 nM; fraction unbound [9]: 0.0054; Drug uptake(free) [10]: 11 nM; %max (Rattus norvegicus [11]): 40%; Activity (Rattus norvegicus [12]): Non-Toxic; clearance [13]: 26.4 mL/min/kg; Cmax [14]: 90.4 µM; Drug uptake(free) [15]: 67 nM; Activity (Rattus norvegicus [16]): 40%; fraction unbound [17]: 0.018; Kp [18]: 0.76; Activity (Rattus norvegicus [19]): 62%; EC50 at 5 min [7]: > 30000 nM; half-life [20]: 1.6 h; IC50 at 5 min [8]: > 30000 nM; bioavailability [21]: 67%; fCmax (Rattus norvegicus [22]): 1620 nM
Cc1cn(-c2ccc3n(c2=O)CCN(CC2=CC(C)(C)Oc4ccc(C(F)(F)F)cc42)C3=O)cn1	47.8 µL/min/mg	7.89	2	
Cc1cn(-c2ccc3n(c2=O)CCN(CC2CCOc4ccc(C(F)(F)F)cc42)C3=O)cn1 (stereo unspecified)	37.6 µL/min/mg	6.49	1.9	
Cc1cn(-c2ccc3n(c2=O)CCN(C[C@@]24C[C@@H]2COc2ccc(C(F)(F)F)cc24)C3=O)cn1	37.9 µL/min/mg	8.25	2.4	
Cc1cn(-c2ccc3n(c2=O)CCN([C@H](C)C2=CC(C)(C)Oc4ccc(C(F)(F)F)cc42)C3=O)cn1	242 µL/min/mg	6.10	1.8	
Cc1cn(-c2ccc3n(c2=O)CCN(C[C@@]24C[C@@H]2COc2ccc(Cl)cc24)C3=O)cn1	43.9 µL/min/mg	7.20	1.8	
Cc1cn(-c2ccc3n(c2=O)CCN(CC2=CC(C)(C)Oc4ccc(Cl)cc42)C3=O)cn1		7.28	1.9	
Cc1cn(-c2ccc3n(c2=O)CCN(C[C@]24C[C@H]2COc2ccc(C(F)(F)F)cc24)C3=O)cn1	70.5 µL/min/mg	6.89	1.9	
Cc1cn(-c2ccc3n(c2=O)CCN(CC2=CCOc4ccc(C(F)(F)F)cc42)C3=O)cn1	108 µL/min/mg	7.52	1.7	
Cc1cn(-c2ccc3n(c2=O)CCN(C[C@@]24C[C@@H]2C(C)(C)Oc2ccc(OC(F)(F)F)cc24)C3=O)cn1	42.4 µL/min/mg	8.29	2.1	IC50 at 5 min [3]: > 30000 nM; Activity (Rattus norvegicus [12]): Non-Toxic; Cmax [14]: 60.9 µM; EC50 at 5 min [7]: > 30000 nM; IC50 at 5 min [8]: > 30000 nM; fCmax (Rattus norvegicus [22]): 670 nM
Cc1cn(-c2ccc3n(c2=O)CCN([C@@H](C)C2=CC(C)(C)Oc4ccc(OC(F)(F)F)cc42)C3=O)cn1	25.7 µL/min/mg	8.22	1.9	IC50 at 5 min [3]: 2480 nM; Cmax [23]: 17.7 µM; fCmax (Rattus norvegicus [24]): 620 nM; EC50 at 5 min [7]: 1370 nM; Ratio [25]: 4; Activity (Rattus norvegicus [26]): Toxic; IC50 at 5 min [8]: 1620 nM
COc1ccc2c(c1)[C@]1(CN3CCn4c(ccc(-n5cnc(C)c5)c4=O)C3=O)C[C@@H]1CO2	33.7 µL/min/mg	6.74	2.2	
